Assay results: ChEMBL document CHEMBL4513216, “Probing the Open Global Health Chemical Diversity Library for Multistage-Active Starting Points for Next-Generation Antimalarials” (ACS Infect Dis, 2020)

Experiment: Toxicity liver stage against HepG2, at 10uM
Assay type: cell-based
Design: test concentration 10 uM, cell line HepG2-A16-CD81EGFP
Conditions: human, HepG2-A16-CD81EGFP cells; read-out: INHIBITION
Summary of the method: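 Uninfected HepG2-A16-CD81EGFP cells, 3 × 10^3 per well, 1536-well, plated on prespotted compound at 10 μM final, parasite-free screening media added to match infected plates; puromycin 10 μM positive, DMSO 0.5% negative; run in parallel with 48 h PbLuc assay at 37 °C, 5% CO2; viability by CellTiter-Glo luminescence, normalized to controls.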

O=C(O)c1ccnc(SCC(=O)c2ccccc2)c1
cytotoxicity at 10 µM: -3.78%

Cc1ccc(CN2C[C@H]3CN(C(=O)c4ccno4)CCN3C2=O)cc1
cytotoxicity at 10 µM: -2.07%

CSCC[C@@H](CO)NC(=O)c1sc(-c2ccccc2Cl)nc1C
cytotoxicity at 10 µM: 14.3%

Cc1[nH]nc(-c2ccc(F)cc2)c1CC(=O)NCC1CCOCC1
cytotoxicity at 10 µM: -0.707%

CCOC(=O)N1CCNC(c2cccs2)C1 (stereo unspecified)
cytotoxicity at 10 µM: -147%

Cn1cc(N2C[C@@H]3CN(S(=O)(=O)C4CC4)C[C@@H]3C2=O)cn1
cytotoxicity at 10 µM: 1.86%

CNC(=O)c1cc2c(nc1NCC1CC1)CCNCC2
cytotoxicity at 10 µM: -0.966%

COC(=O)CC1CCN(C(=O)c2ccccc2-n2nnnc2C)CC1
cytotoxicity at 10 µM: -7.27%

CCc1ccc(-n2nnc(C(=O)O)c2-c2ccccn2)cc1
cytotoxicity at 10 µM: -1.92%

OCCNc1nc(NCCc2ccccc2)nc2nccnc12
cytotoxicity at 10 µM: 5.91%

CNC(=O)c1cccnc1Oc1ccccc1
cytotoxicity at 10 µM: 2.84%

CCCS(=O)(=O)Nc1ccc2c(c1)OCC(C)(C)C(=O)N2C
cytotoxicity at 10 µM: -10.8%

Cc1c[nH]c(C2CCCN(C(=O)CCc3c(C)n[nH]c3C)C2)n1 (stereo unspecified)
cytotoxicity at 10 µM: 4.88%

Cc1cc(NCC2CCCCC2)n2ncnc2n1
cytotoxicity at 10 µM: -2.1%

Cc1sc2c(C3CCCN(C)C3)nc(C)n2c1C (stereo unspecified)
cytotoxicity at 10 µM: -26.9%

N#Cc1cccc(CNc2ccc(F)cc2OCCO)c1
cytotoxicity at 10 µM: -2.03%

COc1cccc(CN(C)CCCn2cnc3c(N)ncnc32)c1
cytotoxicity at 10 µM: -2.63%

O=S(=O)(N1CCCCCC1)N1CCCN(CC2CCCO2)CC1 (stereo unspecified)
cytotoxicity at 10 µM: 0.863%

Cc1nc(CNC2(C(=O)OC(C)(C)C)CCCC2)oc1C
cytotoxicity at 10 µM: -0.457%

CCOCCN1CCN(CC(=O)NC2(C#N)CCCC2)CC1C (stereo unspecified)
cytotoxicity at 10 µM: 5.33%

OC1(CNc2ccc(Br)cn2)CCOCC1
cytotoxicity at 10 µM: 6.91%

Cc1ccc(C(=O)NC2CCCN(CC(N)=O)C2)c(=O)[nH]1 (stereo unspecified)
cytotoxicity at 10 µM: 0.601%

CS(=O)(=O)NCc1cccc(COC2CCCCC2)c1
cytotoxicity at 10 µM: 3.12%

COCc1ccccc1C(=O)OCc1noc(C)n1
cytotoxicity at 10 µM: 7.01%

CCOc1ccc(Cl)c(C(=O)NC(C(N)=O)c2ccccc2)n1 (stereo unspecified)
cytotoxicity at 10 µM: -0.425%

Cc1cc(CN(C)CC2CC(C3CCCCC3)=NO2)no1 (stereo unspecified)
cytotoxicity at 10 µM: 22.4%

CS(=O)(=O)c1ccc2c(c1)N(C(=O)c1cccc(F)c1)CCC2
cytotoxicity at 10 µM: 8.05%

O=C(Cc1csc(-c2ccccn2)n1)NCCCN1CCCCCC1=O
cytotoxicity at 10 µM: 1.16%

CN(CC1CCC1)C(=O)Nc1cccnc1-n1cncn1
cytotoxicity at 10 µM: 2.86%

Cc1cc(C)cc(NC(=O)Cc2c(C)nc3c(c2C)c(=O)[nH]n3C)c1
cytotoxicity at 10 µM: 10.6%

CNC(=O)C1Cc2ccccc2CN1CCc1cccs1 (stereo unspecified)
cytotoxicity at 10 µM: -0.837%

CNC(=O)C1Cc2ccccc2CN1CCCc1ccccc1 (stereo unspecified)
cytotoxicity at 10 µM: 4.23%

CCc1nnc(CN2CCN(C(C)=O)CC2)o1
cytotoxicity at 10 µM: 4.39%

COCCOCC(C)NC(=O)COc1nn(C)c2nc(C)cc(C)c12 (stereo unspecified)
cytotoxicity at 10 µM: -3.85%

CCc1n[nH]c(C2CN(C(=O)Cc3ccc(C)nc3)CCO2)n1 (stereo unspecified)
cytotoxicity at 10 µM: 6.97%

O=C(NCCc1nnc2n1CCC2)NCC1(c2ccc(F)cc2)CC1
cytotoxicity at 10 µM: -2.23%

CC(C)n1cc(CN2CCCN(C(=O)c3cccnc3O)CC2)cn1
cytotoxicity at 10 µM: 4.29%

CN(Cc1ccc2c(c1)OCO2)Cc1nc(Cc2ccccc2)no1
cytotoxicity at 10 µM: -2.59%

CCN(CC)Cc1ccc(C(=O)NC2CCc3cc(F)ccc32)o1 (stereo unspecified)
cytotoxicity at 10 µM: -9.03%

Cc1csc(C2CCCCN2C(=O)CCCn2cccn2)n1 (stereo unspecified)
cytotoxicity at 10 µM: -0.89%

Cc1cccc(S(=O)(=O)NC(=O)c2ccc3c(c2)nnn3C)c1
cytotoxicity at 10 µM: -8.97%

Cc1cscc1C(=O)NC1CC(=O)N(C(C)C)C1=O (stereo unspecified)
cytotoxicity at 10 µM: -6.51%

CC(C)CC(NC(=O)c1ccn(C)c(=O)c1)c1ccccc1 (stereo unspecified)
cytotoxicity at 10 µM: -6.76%

COCCSc1ccc(C(C)NC(=O)Nc2cccnc2)cc1 (stereo unspecified)
cytotoxicity at 10 µM: 12.3%

CC(NC(=O)c1cccnc1N(C)C)c1ccccc1Cl (stereo unspecified)
cytotoxicity at 10 µM: -4.97%

CC(C)N(Cc1ccc(Cl)c(Cl)c1)C(=O)Cn1cncn1
cytotoxicity at 10 µM: 4.19%

O=C(NCCC(=O)N1CCCC1)c1ccc(SCc2cccnc2)cc1
cytotoxicity at 10 µM: 8.95%

Cc1nnc(CN(C)Cc2nc3c(s2)CCCC3)o1
cytotoxicity at 10 µM: -1.42%

Cc1c(CNC(=O)C2CCCN2C(=O)C2CC2)oc2ccccc12 (stereo unspecified)
cytotoxicity at 10 µM: 5.6%

Cc1ncc(CN(C)CC(O)c2ccc(OC(F)(F)F)cc2)s1 (stereo unspecified)
cytotoxicity at 10 µM: 9.99%

CNC(=O)C(C)CN(C)C(=O)Nc1ccc(F)c(-n2cccc2)c1 (stereo unspecified)
cytotoxicity at 10 µM: -2.07%

O=C(CCc1nccs1)N1CCC(N2CCNC2=O)CC1
cytotoxicity at 10 µM: -9.86%

Cc1nc(C)n(CC2CCCN2CC(=O)NCCc2ccccc2)n1 (stereo unspecified)
cytotoxicity at 10 µM: -16.5%

O=C(c1cocn1)N1C[C@H]2CCC[C@@]2(COCc2cccnc2)C1
cytotoxicity at 10 µM: 7.35%

COCCN1C[C@H]2[C@@H](C1)N(C(=O)c1cccc(OC)c1)CC[C@H]2OC
cytotoxicity at 10 µM: 3.56%

CC(C)C1CN(c2ncccn2)CCC(=O)N1CC1CC1 (stereo unspecified)
cytotoxicity at 10 µM: 0.0666%

Fc1cccnc1Oc1cc(F)c(CN2CCCC2)c(F)c1
cytotoxicity at 10 µM: -7.32%

O=C(c1ccc(-c2cccc3c2CCNC3)o1)N1CCCC1
cytotoxicity at 10 µM: 3.34%

c1c(-c2nc(CN3CCOCC3)no2)nnn1CC1CCCCC1
cytotoxicity at 10 µM: 3.15%

Cc1cc(C)n(CC(C)NC(=O)c2cc(C(C)C)on2)n1 (stereo unspecified)
cytotoxicity at 10 µM: 0.5%

Cc1nc[nH]c1C(=O)N1CCCC2(C1)C(=O)N(C)c1ccccc12 (stereo unspecified)
cytotoxicity at 10 µM: -6.01%

OC1(CNCCN2CCCc3ccccc32)CCNC1 (stereo unspecified)
cytotoxicity at 10 µM: 7.03%

CS(=O)(=O)NCCC(=O)N1Cc2cnc(-c3ccccc3)nc2C1
cytotoxicity at 10 µM: -4.65%

Cc1nn(C)cc1-c1ccnc(N2CCN(c3ccccc3)C(=O)C2)n1
cytotoxicity at 10 µM: -7.57%

COCCC(=O)N1CCCC(CCC(=O)NCc2cccc(OC)c2)C1 (stereo unspecified)
cytotoxicity at 10 µM: 23.1%

Cc1ccc(C(C(=O)N2CCN(C(=O)c3ccc[nH]3)CC2)N(C)C)cc1 (stereo unspecified)
cytotoxicity at 10 µM: -10.7%

Cc1noc(C)c1CCCNC(=O)C1CCN(C(=O)C2CC2)CC1
cytotoxicity at 10 µM: 1.23%

CCc1nc(C)c(CNC(=O)CCCN2CCCCC2)s1
cytotoxicity at 10 µM: -4.65%

Cc1cc(CN2CCC(C3CCN(CCc4ccccc4)CC3)C2)[nH]n1 (stereo unspecified)
cytotoxicity at 10 µM: 9.2%

CCCc1nnc(N2C[C@@H](C)[C@@](C)(O)C2)s1
cytotoxicity at 10 µM: 1.22%

COc1cc(-c2nccn2CCn2cccn2)cc2c1OCO2
cytotoxicity at 10 µM: -3.81%

C[C@@H]1CN(C(=O)C2(Cn3cccn3)CC2)C[C@@]1(O)C1CCC1
cytotoxicity at 10 µM: 1.56%

Cc1ccccc1N1CCN(C(=O)CSc2ccncc2)CC1=O
cytotoxicity at 10 µM: 6.71%

COc1ccc(S(=O)(=O)N[C@H]2CN(C(C)=O)C[C@@H]2C2CC2)cc1C
cytotoxicity at 10 µM: 4.57%

OCC1(CC2CC2)CCCN(Cc2cnc(N3CCOCC3)nc2)C1 (stereo unspecified)
cytotoxicity at 10 µM: -0.274%

CCN(Cc1cnn(CC)c1)C(=O)CN1C(=O)CCc2ccccc21
cytotoxicity at 10 µM: -2.17%

CCN(CCn1cccn1)C(=O)CN1C(=O)OC[C@@H]1c1ccccc1
cytotoxicity at 10 µM: -12.1%

COCCN1CCCC2(CCN(Cc3noc(C4CCCC4)n3)C2)C1=O (stereo unspecified)
cytotoxicity at 10 µM: 3.96%

CCC1(CO)CCN(C(=O)c2cc(COc3ccccc3F)[nH]n2)CC1
cytotoxicity at 10 µM: 4.45%

CCCn1cnnc1CNC(=O)C1COc2c(cccc2OC)C1 (stereo unspecified)
cytotoxicity at 10 µM: -1.26%

Cn1ccnc1CN1CCC(CCC(=O)Nc2ccccc2Cl)CC1
cytotoxicity at 10 µM: -3.73%

CC(Cn1cncn1)Nc1ccc(-c2nccn2C)nn1 (stereo unspecified)
cytotoxicity at 10 µM: -3.73%

CC(CO)CN(Cc1ccccc1)Cc1c[nH]cn1 (stereo unspecified)
cytotoxicity at 10 µM: 6.04%

CN(C)C(=O)c1nc(CN2CC(Cc3ccccc3)CC2=O)no1 (stereo unspecified)
cytotoxicity at 10 µM: -0.849%

CC(C)OCCCNC(=O)[C@@]12CNC[C@@H]1CN(S(C)(=O)=O)C2
cytotoxicity at 10 µM: 6.99%

CN(Cc1ncc[nH]1)C(=O)C(C)(C)NC(=O)c1cccs1
cytotoxicity at 10 µM: 11.6%

CC(=O)N[C@@H]1CN(C(=O)c2csc(C(C)C)n2)C[C@H]1C(C)C
cytotoxicity at 10 µM: -6.71%

O=C(CCN1CCOC(CNc2cccnn2)C1)NC1CCCCC1 (stereo unspecified)
cytotoxicity at 10 µM: 3.09%

CN(CC(=O)N1CCC(N(C)c2ccccc2)CC1)c1cnccn1
cytotoxicity at 10 µM: -6.6%

O=C(c1cc(C2CC2)[nH]n1)N1CCN(Cc2ccc3c(c2)OCO3)CC1
cytotoxicity at 10 µM: -2.32%

CCNC(=O)NC(=O)CNC(C)(C)c1ccc2c(c1)OCCO2
cytotoxicity at 10 µM: -19.7%

CCc1nnc2n1CCN(Cc1ncc(-c3ccccc3)o1)C2
cytotoxicity at 10 µM: -3.98%

c1ccc(Cn2cc(CNCC3CNc4ccnn4C3)cn2)cc1 (stereo unspecified)
cytotoxicity at 10 µM: -11.6%

N#Cc1ccc(OCCN2CCc3cncnc3C2)cc1
cytotoxicity at 10 µM: -9.96%

Cc1noc(C)c1CS(=O)(=O)CC(=O)N1CCc2sccc2C1
cytotoxicity at 10 µM: -17%

Cc1csc(N2CCCN(CCC(=O)NC(N)=O)CC2)n1
cytotoxicity at 10 µM: -24.2%

O=C(NCc1ccc(-n2cncn2)nc1)c1cc(Cl)c2c(c1)OCCO2
cytotoxicity at 10 µM: -16.5%

COc1ccc(CNC(=O)Nc2cccnc2OC)cc1O
cytotoxicity at 10 µM: -26.3%

CN(Cc1ccc(-n2cccn2)cc1)CC1CCCN1c1cccnn1 (stereo unspecified)
cytotoxicity at 10 µM: -3.98%

Cc1cnn(CC2CCCN2C(=O)CCc2ccc3c(c2)OCO3)c1 (stereo unspecified)
cytotoxicity at 10 µM: -19%

Cc1noc(C)c1C(=O)N1CCCN(Cc2cscn2)CC1
cytotoxicity at 10 µM: -1.56%

Cc1ncsc1C(=O)NC1CCN(CC(=O)N(C)c2ccccc2)CC1
cytotoxicity at 10 µM: 1.26%

Cc1cccc(-c2[nH]ncc2CNCC2CCN(CC(C)O)CC2)c1 (stereo unspecified)
cytotoxicity at 10 µM: -10.1%

O=C(c1ccc2c(c1)OCO2)N1CCCC(n2cccn2)C1 (stereo unspecified)
cytotoxicity at 10 µM: -8.4%

O=S(=O)(c1ccc(Cl)cc1)N1CCc2nc(C3CCNCC3)ncc2C1
cytotoxicity at 10 µM: -17.3%

CCN1CC2(CC1=O)CN(Cc1cnn(C)c1)CCN(C(=O)C(C)C)C2 (stereo unspecified)
cytotoxicity at 10 µM: -15%

O=C(Nc1cnccn1)[C@@H]1COC[C@H]2CN(C3CCCC3)C[C@H]21
cytotoxicity at 10 µM: -21.9%

CC(C)OCc1ncn2c1CN(Cc1ccc(F)cc1)CCC2
cytotoxicity at 10 µM: 1.39%

CCSCCNC(=O)c1ccc(S(=O)(=O)N2C[C@H]3C[C@@H]2CN3)cc1
cytotoxicity at 10 µM: -1.98%

O=C(Nc1cccnc1)[C@H]1C[C@H]2CN(C(=O)NC3CCCC3)C[C@@H]1O2
cytotoxicity at 10 µM: 2.96%

CCOC(=O)N1CCC(n2cc3[nH]cccc-3c2=O)CC1
cytotoxicity at 10 µM: 3.6%
